MBD2 inh = inhibitors of MBD2 binding to methylated DNA, primary screen, biochemical, TR-FRET, DNA-binding domain, human; MBD2 binding to methylated oligonucleotide; 370,000 tested, 0.31% active; inhibition, % at 4.4 µM; Methyl-CpG-binding domain protein 2 (Homo sapiens), Q9UBB5; in the data active = inhibition above about 13%
UHRF1 binding = UHRF1 methylated DNA binding inhibitors, primary screen, counter-screen for MBD2 inhibitor project, biochemical, TR-FRET, human UHRF1, single concentration; E3 ubiquitin-protein ligase UHRF1 (Homo sapiens), Q96T88; UHRF1 binding to methylated oligo; inhibition, % at 4.4 µM; 370,000 tested, 0.75% active; AID 687016, 2013; in the data active = inhibition above about 21%;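 also: UHRF1 SRA domain binding a hemimethylated CpG hairpin DNA probe; 0% = median of test compound wells and 100% = reference inhibitor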
LEDGF integ inh = blockers of LEDGF/p75-dependent integrase strand transfer – biochemical, TR-FRET, high throughput, primary screen | TR-FRET IN-LEDGF/p75 DNA integration, Eu/Cy5 | inhibition, % at 3.7 µM | HIV-1 integrase (with human LEDGF/p75) | 370,000 tested, 0.64% active;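 active = inhibition above the screen-wide mean plus 3 SD, cut at about 13% in these data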;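 also: signal is the Cy5 over europium emission ratio at 671 and 618 nm; 0% = plate median of compound wells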
TDP2 inh = human TDP2 enzyme inhibitors, primary screen, biochemical, epi absorbance, recombinant enzyme. Tyrosyl-DNA phosphodiesterase 2 (Homo sapiens), O95551. T5PNP hydrolysis, p-nitrophenol absorbance 415 nm. inhibition, % at 12.8 µM. 370,000 tested, 0.34% active. AID 720702, 2013;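 active = inhibition above the mean of all tested compounds plus 3 SD, set per campaign, cut at about 25% in these data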;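 also: 0% = DMSO with enzyme and 100% = buffer with substrate but no TDP2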
Target sequence (O95551 whole entry, looked up): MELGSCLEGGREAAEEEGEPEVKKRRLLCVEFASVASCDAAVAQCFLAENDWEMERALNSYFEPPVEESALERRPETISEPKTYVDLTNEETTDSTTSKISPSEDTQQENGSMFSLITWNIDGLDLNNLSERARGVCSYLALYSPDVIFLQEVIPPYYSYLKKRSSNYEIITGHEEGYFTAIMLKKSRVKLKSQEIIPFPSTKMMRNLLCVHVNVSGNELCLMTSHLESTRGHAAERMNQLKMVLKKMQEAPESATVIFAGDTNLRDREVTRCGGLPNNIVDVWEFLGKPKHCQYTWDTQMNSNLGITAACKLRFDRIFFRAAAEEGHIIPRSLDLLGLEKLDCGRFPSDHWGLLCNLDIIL
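test system = human TDP2 enzyme | input = TDP2 enzyme at 120 nM final | medium = 50 mM Tris-HCl pH 7.5 with Mg2+, KCl, DTT, BSA | also added = T5PNP substrate, 5 mM | times = 2 h at 37 °C | technique = epi absorbance | benchmarks = high control without enzyme, low control DMSO plus TDP2 | replication = each compound tested once, singlicate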
NSD2 HMT inh = NSD2 histone methyltransferase inhibitors, primary screen, biochemical, AlphaScreen, single concentration, set 2. Histone-lysine N-methyltransferase NSD2 (Homo sapiens), O96028. NSD2 peptide methylation, 120 min. inhibition, % at 12.5 µM. 310,000 tested, 0.54% active; in the data active = inhibition above about 50%
Casp6 inh = human caspase-6 inhibitors, primary screen, biochemical, VEID-R110 fluorescence, single point, set 2; P55212; 350,000 tested, 0.53% active; inhibition, % at 12.5 µM; purified caspase-6, Z-VEID-R110 cleavage fluorescence;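 active = mean inhibition across replicates at least about 35%, with every replicate also reaching that limit, limit read from the data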;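 also: 0% = median of neutral control wells and 100% = no fluorescence left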
Target sequence (P55212 24-179 limits assumed): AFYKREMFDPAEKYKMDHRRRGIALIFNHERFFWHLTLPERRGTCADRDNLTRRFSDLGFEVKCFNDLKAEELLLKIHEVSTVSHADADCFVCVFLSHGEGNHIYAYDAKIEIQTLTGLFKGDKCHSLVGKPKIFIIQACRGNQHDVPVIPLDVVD
Target sequence (P55212 194-293 limits assumed): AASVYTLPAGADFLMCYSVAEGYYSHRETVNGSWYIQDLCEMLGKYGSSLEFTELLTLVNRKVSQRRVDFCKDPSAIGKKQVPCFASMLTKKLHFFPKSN
IN multimer up = HIV-1 IN multimer formation enhancers, counter-screen for LEDGF/p75 integration inhibitor project, biochemical, TR-FRET; shares compounds with LEDGF integ inh; activation, % at 7.7 µM; TR-FRET HIV-1 integrase multimerization; 2,000 tested, 17% active; in the data active = activation above about 8.9%
TR-FRET interf = TR-FRET optical interference artefacts, confirmation, artefact control for LEDGF/p75-dependent integration inhibitor project, biochemical, HIV-1 IN multimerization. shares compounds with LEDGF integ inh. TR-FRET optical interference counterscreen. inhibition, % at 7.7 µM. 2,000 tested, under 10 active. AID 1053135, 2014;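 active = inhibition above the mean over all tested compounds plus 3 SD, which no compound reached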;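 also: 0% = integrase with antibodies and DMSO and 100% = antibodies without integrase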
IN-LEDGF confirm = inhibitors of HIV-1 IN-LEDGF/p75 DNA integration, confirmation, biochemical, TR-FRET; inhibition, % at 3.7 µM; TR-FRET LEDGF/p75-dependent HIV-1 integration; 2,000 tested, 36% active; AID 1053136, 2014; shares compounds with LEDGF integ inh; in the data active = inhibition above about 14%
Numbers without * were called inactive. The list is not random: actives were taken first. Their share in the collection is about 1.8%.

O=C(Nc1ccc(Cl)cc1)c1ccc2c(=O)n3c(nc2c1)CCCCC3 was read as MBD2 inh -1, UHRF1 binding 1, LEDGF integ inh -3, TDP2 inh -7 and Casp6 inh 1.
`COc1ccc(-n2c(C)c3c(OC)cccc(=O)c3c2C)cc1` gave MBD2 inh -3, UHRF1 binding -4, LEDGF integ inh -2, TDP2 inh 12 and NSD2 HMT inh 9.
For CN=c1scc(C)n1/N=C/c1ccc(O)c(O)c1O the results were MBD2 inh 4, UHRF1 binding 5, LEDGF integ inh 57*, TDP2 inh 6, NSD2 HMT inh 25, IN multimer up 33*, TR-FRET interf -168 and IN-LEDGF confirm 40*.
Screening C[C@H](CO)N1C[C@H](C)[C@H](CN(C)S(=O)(=O)c2ccc(Cl)cc2)Oc2c(NC(=O)Nc3ccc(C(F)(F)F)cc3)cccc2C1=O returned Casp6 inh 0.
COC(=O)C1=C(CCc2ccccc2)NC(=O)NC1c1ccc(Cl)cc1 (stereo not drawn) was read as MBD2 inh -2, UHRF1 binding 0, LEDGF integ inh 18*, TDP2 inh 1, Casp6 inh 1, IN multimer up 2, TR-FRET interf -5 and IN-LEDGF confirm -7.
`CC1(C)Oc2cc(N)c([N+](=O)[O-])cc2O1` gave MBD2 inh -9, UHRF1 binding 23*, LEDGF integ inh 45*, TDP2 inh 5, NSD2 HMT inh 4, IN multimer up 0, TR-FRET interf -1 and IN-LEDGF confirm -6.
CSc1nc2c([nH]1)c(=S)n(C)c(=O)n2C was read as MBD2 inh -3, UHRF1 binding -3, LEDGF integ inh 26*, TDP2 inh -3, NSD2 HMT inh -3, Casp6 inh -2, IN multimer up 7, TR-FRET interf -24 and IN-LEDGF confirm -10.
CCN(CC)C(=O)[C@H]1C[C@H](CC(=O)NCCc2ccccn2)C(=O)N2CCc3c([nH]c4cc(-c5ccco5)ccc34)[C@]12C was read as MBD2 inh -3, UHRF1 binding 0, LEDGF integ inh 65*, TDP2 inh -2, Casp6 inh -5, IN multimer up 0, TR-FRET interf -1 and IN-LEDGF confirm -5.
Screening COC(=O)CCc1c(C)c(C(=O)c2ccc(F)cc2)c2ccccn12 returned MBD2 inh -5, UHRF1 binding 0, LEDGF integ inh 2, TDP2 inh -3, NSD2 HMT inh -1 and Casp6 inh 0.
`CCOc1ccc(C(=O)C[n+]2ccccc2C)cc1` gave MBD2 inh -3, UHRF1 binding 2, LEDGF integ inh 14*, TDP2 inh 4, NSD2 HMT inh -3, IN multimer up 0, TR-FRET interf 1 and IN-LEDGF confirm -3.
For CC(=O)Nc1ccc(S(=O)(=O)NCCSCc2cccc(Cl)c2)cc1 the results were MBD2 inh -2, UHRF1 binding 4, LEDGF integ inh 4, TDP2 inh -10, NSD2 HMT inh -1 and Casp6 inh 5.
`O=C(NCc1ccccc1)C(c1cccc2ccccc12)n1c(=O)c(-c2ccccc2)nc2ccccc21` (stereo not drawn) gave MBD2 inh 7, UHRF1 binding 3, LEDGF integ inh -1, TDP2 inh 6, NSD2 HMT inh -1 and Casp6 inh -3.
For CCOc1ccc(NC(=O)CN(C)c2ccc(S(=O)(=O)N3CCOCC3)cn2)cc1OCC the results were MBD2 inh -3, UHRF1 binding 41*, LEDGF integ inh 15*, TDP2 inh 4, NSD2 HMT inh -2, IN multimer up 1, TR-FRET interf -4 and IN-LEDGF confirm -2.
Screening CCc1nc(Nc2ccccc2)c2nnn(Cc3ccccc3)c2n1 returned MBD2 inh 3, UHRF1 binding -6, LEDGF integ inh 0, TDP2 inh 17, NSD2 HMT inh 1 and Casp6 inh 2.
CCCC#Cc1ccc2c(c1)O[C@H](CN(C)C(=O)c1ccccc1)[C@@H](C)CN([C@H](C)CO)S2(=O)=O was read as Casp6 inh 2.
Screening CC(=O)N(C)c1ccc(N=Cc2cc3c(cc2[N+](=O)[O-])OCO3)cc1 returned MBD2 inh -7, UHRF1 binding 3, LEDGF integ inh 43*, TDP2 inh 37*, Casp6 inh 36*, IN multimer up 7, TR-FRET interf -33 and IN-LEDGF confirm 51*.
`O=C(O)CCCCC1SCC2NC(=O)NC21` (stereo not drawn) gave MBD2 inh 4, UHRF1 binding -2, LEDGF integ inh 70*, TDP2 inh 5, Casp6 inh -1, IN multimer up -2, TR-FRET interf 9 and IN-LEDGF confirm 63*.
`NNC(=O)c1oc2nc(-c3ccc(Cl)cc3)cc(-c3ccccc3)c2c1N` gave MBD2 inh 10, UHRF1 binding -4, LEDGF integ inh -3, TDP2 inh 11, NSD2 HMT inh 3 and Casp6 inh -1.
`CCCCCCCn1c(NC(=O)CC)nc2ccccc21` gave MBD2 inh -1, UHRF1 binding -1, LEDGF integ inh 23*, TDP2 inh 5, NSD2 HMT inh -6, Casp6 inh 2, IN multimer up 0, TR-FRET interf -1 and IN-LEDGF confirm 31*.

Bioassay records (PubChem BioAssay)
